Results taken from the EternaBench riboswitch data.

System: MS2 coat protein
Assay: apparent Kd, MS2 coat protein; higher = weaker binding; RNA-MaP array; FMN 200 µM where present
Summary of the method: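 The apparent Kd comes from binding curves fitted cluster by cluster, filtered, and summarised as a median. Those curves followed SNAP-549-labelled MS2 coat protein from 0.7 or 1.5 nM, doubling to 3 µM, on Illumina sequencing-chip clusters where stalled E. coli RNA polymerase had transcribed the designs, without and then with constant ligand. The buffer was 100 mM Tris-HCl pH 7.5, 80 mM KCl, 4 mM MgCl2, BSA, DTT, yeast tRNA and Tween-20, and green signal was normalised to red-channel RNA signal and control-cluster median Fmax.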

[1] = designed as: OFF switch for flavin mononucleotide, no ligand
[2] = ligand present: flavin mononucleotide, designed as: OFF switch for flavin mononucleotide
[3] = designed as: ON switch for flavin mononucleotide, no ligand
[4] = ligand present: flavin mononucleotide, designed as: ON switch for flavin mononucleotide

“GCAGCGUAUGUAGGAUAUCGGUCAGUUUCUGAUCGAGAAGGACAUGAGGAUCACCCAUGUAAAUUACCGACAUUGUCGGGCUGC” was tested. Which “apparent Kd” value [1] did it give?
Its value is 6.5 nM.

What about the “apparent Kd” value [2] of the same sequence?
Its value is 8.25 nM.

For “UUAGAUUAUUGAGGAUAUGGAUAUUUUUAUUAACCAGAAGGCAAACUCAACAUGAGGAUCACCCAUGUAUAAAGGGUAUUAGUU”, which “apparent Kd” value [1] is on record?
Its value is 95.6 nM.

What about the “apparent Kd” value [2] of the same sequence?
The value was 92.7 nM.

Which results are given for “UAUUUUUAUGUAAGGAUAUGGGUUUGGUUGCGGGCUUAGAAGGUACAUGAGGAUCACCCAUGUAUUUUGUGCGU”?
apparent Kd [1]: 16.9 nM; apparent Kd [2]: 18.3 nM

“GCUUUUAAGGGAGGAUAUUGUUACAUGAGGAUCACCCAUGUGGCGGGAUGAUAUCUUAACAGGAACGAGAAGGCCCAAACGCGA” was tested. Which “apparent Kd” value [1] did it give?
Its value is 35.7 nM.

And the “apparent Kd” value [2]?
Its value is 65.4 nM.

How did the “apparent Kd” value [1] turn out when “GGAAGAAUGAUACCUUUUUAUUACAUGAGGAUCACCCAUGUGCAGGAUAUCGAUUAUUAUAGUUUCGAGAAGGGCAAGAAUUGU” was run?
Its value is 19.7 nM.

What about the “apparent Kd” value [2] of the same sequence?
The value was 52.4 nM.

“AUACAAUUUCGAGGAUAUCGGUGAUAAAUAAUACGAGAAGGCGAUGAAAGAUAUAAUCCUAUUUACAUGAGGAUCACCCAUGUU” was tested. Which “apparent Kd” value [3] did it give?
The value was 34.8 nM.

What about the “apparent Kd” value [4] of the same sequence?
The value was 31.1 nM.

“GUUUCUAUAUGUUUUAUUUAACAGUCAGAAGGUGAUACUACGACAUGAGGAUCACCCAUGUAAUUCAAGGAUAUGAACUUAAUC” was tested. Which “apparent Kd” value [3] did it give?
Its value is 1060 nM.

And the “apparent Kd” value [4]?
Its value is 517 nM.

How did the “apparent Kd” value [1] turn out when “UUAUUUAGGUAGGAUAUCGAUACUAAUUAUUAUCGAGAAGGGUCUACAUGAGGAUCACCCAUGUUAGCAUGUUU” was run?
The value was 28 nM.

And the “apparent Kd” value [2]?
The value was 27.7 nM.

What does the source list for “GGGCGUGAAGGAUAUACAUGAGGAUCACCCAUGUGGGAGGAGAGUGGUGAGGAGGCUGGUAGAAGGUCAGGAUG”?
apparent Kd [1]: 44.8 nM; apparent Kd [2]: 36.8 nM

With “UCGCUCCGUGUAGGAUAUCGCCGUUCUAUUCGGCGAGAAGGACAUGAGGAUCACCCAUGUAUGUUAUUAUCACGCGUGGCGCAA” as the sequence, how does the “apparent Kd” value [1] read?
Its value is 16 nM.

What about the “apparent Kd” value [2] of the same sequence?
The value was 19.1 nM.

Which results are given for “UGGGUAAAUGUAGGAUAUUUAUAUUAAUAGUAUGGAGAAGGACAUGAGGAUCACCCAUGUACAGGGAGUUACCCAUUUCCUCUC”?
apparent Kd [1]: 670 nM; apparent Kd [2]: 662 nM

What does the source list for “GCUUUAUAGAUCCAUUUUAACAACAUGAGGAUCACCCAUGUGCAGGAUAUCGUUUGUUUUAUAUUCGAGAAGGGCAAAUUCAUC”?
apparent Kd [1]: 37.9 nM; apparent Kd [2]: 93.1 nM

What does the source list for “GUGUGCUGAGGAUAUACAGAGGAAGAUAAGAUAAGAUAAUCACAUGAGGAUCACCCAUGUAGAAGGCAGAGUGU”?
apparent Kd [1]: 23.7 nM; apparent Kd [2]: 35.5 nM

What does the source list for “AGGAUCCUAUCAAGACAAAUGUACAUGAGGAUCACCCAUGUGCAGGAUAUAGCUAGUUACGGUGGUUAGAAGGGCACGCCAAAA”?
apparent Kd [1]: 8.98 nM; apparent Kd [2]: 13.3 nM

What does the source list for “UUAUAUAGGUAGGAUAUCGAUAUUAAUUAUUAUCGAGAAGGGUCUACAUGAGGAUCACCCAUGUUAGCAUGUAU”?
apparent Kd [1]: 28.9 nM; apparent Kd [2]: 32.9 nM

For “AAGGUGAGAGGAUAUACAUGAGGAUCACCCAUGUGUCGGCCCUCCACAUAUGCCUUGUGUAGAAGGCUCCCGAG”, which “apparent Kd” value [1] is on record?
The value was 14.6 nM.

What about the “apparent Kd” value [2] of the same sequence?
Its value is 22.3 nM.

Which results are given for “GAUUUACAUGAGGAUCACCCAUGUGAGGAUAUGGAAUGGCUCAUUGUCUGAUUUCCUUCUAGAAGGCACAUCUU”?
apparent Kd [1]: 43.7 nM; apparent Kd [2]: 51 nM

What does the source list for “UUUUAACAUGAGGAUCACCCAUGUGAGGAUAUCGAUUUUUAUAUUAAUAUUAAUAAAACGAGAAGGCACAUUUU”?
apparent Kd [1]: 123 nM; apparent Kd [2]: 79.3 nM

For “UGGACGGGAGGAUAUACAUGAGGAUCACCCAUGUAAAAUUGUAUAAUAUAUAGUUCGUGUAGAAGGUUUGUUUU”, which “apparent Kd” value [1] is on record?
The value was 49.6 nM.

And the “apparent Kd” value [2]?
The value was 44.7 nM.

Which “apparent Kd” value [1] does the source give for “CAGUCUACAGGAUAUACAUGAGGAUCACCCAUGUGUUUUCACUUUCAGUAGUCUAUAUGUAGAAGGGUAGACUG” here?
Its value is 24.8 nM.

And the “apparent Kd” value [2]?
The value was 90.1 nM.

Which “apparent Kd” value [1] does the source give for “CCUCGUUGGGAGGAUAUCCUUUUGGUUGGAGGAGGAGAAGGCUCGACAUGAGGAUCACCCAUGUGGGAUUUCCC” here?
The value was 62.4 nM.

And the “apparent Kd” value [2]?
The value was 194 nM.

Which results are given for “GCCGGGUAGGCAGGAUAUCCUCGCGCAAACACAUGAGGAUCACCCAUGUACACAAAACGUGAUAUGGAGAAGGGCCAACCCACG”?
apparent Kd [3]: 24.1 nM; apparent Kd [4]: 5.8 nM

What does the source list for “UUAUGCUGAGAGAAGGUUCAAACUACAUAUUGCACACAUGAGGAUCACCCAUGUUGGUGAAUAAGAAAGGAUAUUUUACUGUAU”?
apparent Kd [1]: 20.1 nM; apparent Kd [2]: 16.9 nM

With “UUGAGGUGCAAGAAGGGUCACAUGAGGAUCACCCAUGUCAUGUGAAGUCUCGAGAUUUUAUGUGGAUAGGAUAUUGCACCGAAC” as the sequence, how does the “apparent Kd” value [3] read?
Its value is 203 nM.

And the “apparent Kd” value [4]?
The value was 113 nM.

Which “apparent Kd” value [1] does the source give for “UGUCGGAGCAGAGGAUAUUACAUGAGGAUCACCCAUGUAUGAACCAAUAGCUGGAAUCAGCAAUGUAAGAAGGCUGCUCCGACA” here?
The value was 17.5 nM.

What about the “apparent Kd” value [2] of the same sequence?
The value was 167 nM.

Which “apparent Kd” value [3] does the source give for “UUUGUCAUCGAGAAGGCCUCAACAUGAGGAUCACCCAUGUUGUAAUAUGGGAGGAUAUCGAUGAUACAGCUACGUUUCGUAGGG” here?
Its value is 18.1 nM.

And the “apparent Kd” value [4]?
The value was 5.6 nM.
